≈ marks a conversion by molar mass, not a printed value.
What was measured:
Type in all cases: functional
Nakaseomyces glabratus [1] = test: Antifungal activity against Candida glabrata 20/I after 24 hrs by microdilution broth method
Outline: (§1)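 CLSI M27-A3 broth microdilution in RPMI 1640 with glutamine, buffered to pH 7.0 with MOPS; DMSO diluent. Yeast inoculum 5 × 10^3 ± 0.2 CFU/mL. Moulds grown on Sabouraud agar 3–10 days before spore harvest, final inoculum 0.5-5 × 10^4 CFU/mL, checked in a Bürker chamber. Incubated dark, humid, 35 °C, read at 24 and 48 h visually and at 540 nm. MIC taken as ≥80% (yeasts) or ≥50% (filamentous) growth reduction versus control.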

Mycobacterium kansasii [2] = test: Antimycobacterial activity against Mycobacterium kansasii 235/80 after 14 days; conditions: 235/80, 336 h
Outline: (§2)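 Šula's semisynthetic medium micromethod at 37 °C, read after 7, 14 and 21 days. The 1.0 McFarland suspension was diluted 10^-4. MIC determined. 6509/96 is a clinical isolate.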

Enterococcus sp. [3] = test: Antibacterial activity against Enterococcus sp. J 14365/08 after 24 hrs by microdilution broth method; conditions: J 14365/08, 24 h
Outline: (§3)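 Mueller-Hinton broth microdilution (modified M07-A07), pH 7.4 (±0.2). Compounds dissolved in DMSO, tested at final 500 to 0.49 µmol/L. Inoculum in sterile water matched to 0.5 McFarland. Incubated in the dark, humid atmosphere, 35 °C, read at 24 and 48 h visually and at 540 nm. MIC taken as ≥95% growth reduction (IC95) versus control.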

Staphylococcus aureus [4] = test: Antibacterial activity against Staphylococcus aureus CCM 4516/08 after 48 hrs by microdilution broth method; conditions: CCM 4516/08, 48 h
Pseudomonas aeruginosa [5] = test: Antibacterial activity against Pseudomonas aeruginosa CCM 1961 after 48 hrs by microdilution broth method; conditions: CCM 1961, 48 h; outline: as §3
[6] = tested on: Trichophyton mentagrophytes; test: Antifungal activity against Trichophyton mentagrophytes 445 after 24 hrs by microdilution broth method; conditions: Trichophyton mentagrophytes, 445, 24 h
Mycobacterium kansasii [7] = test: Antimycobacterial activity against Mycobacterium kansasii 6509/96 after 21 days; conditions: 6509/96, 504 h; outline: as §2
[8] = tested on: Mycobacterium tuberculosis; test: Antimycobacterial activity against Mycobacterium tuberculosis H37Rv 331/88 after 14 days; conditions: H37Rv 331/88, 336 h
Trichosporon asahii [9] = test: Antifungal activity against Trichosporon asahii 1188 after 24 hrs by microdilution broth method; conditions: Trichosporon asahii, 1188, 24 h; outline: as §1
[10] = tested on: Trichophyton mentagrophytes; test: Antifungal activity against Trichophyton mentagrophytes 445 after 48 hrs by microdilution broth method; conditions: Trichophyton mentagrophytes, 445, 48 h
Klebsiella pneumoniae [11] = test: Antibacterial activity against Klebsiella pneumoniae D 11750/08 after 48 hrs by microdilution broth method; conditions: D 11750/08, 48 h; outline: as §3
[12] = tested on: Mycobacterium tuberculosis; test: Antimycobacterial activity against Mycobacterium tuberculosis H37Rv 331/88 after 21 days; conditions: H37Rv 331/88, 504 h
Mycobacterium kansasii [13] = test: Antimycobacterial activity against Mycobacterium kansasii 6509/96 after 7 days; conditions: 6509/96, 168 h; outline: as §2
Lichtheimia corymbifera [14] = test: Antifungal activity against Absidia corymbifera 272 after 24 hrs by microdilution broth method; conditions: Lichtheimia corymbifera, 272, 24 h; outline: as §1
Mycobacterium kansasii [15] = test: Antimycobacterial activity against Mycobacterium kansasii 235/80 after 21 days; conditions: 235/80, 504 h; outline: as §2
Klebsiella pneumoniae [16] = test: Antibacterial activity against Klebsiella pneumoniae D 11750/08 after 24 hrs by microdilution broth method; conditions: D 11750/08, 24 h; outline: as §3
Enterococcus sp. [17] = test: Antibacterial activity against Enterococcus sp. J 14365/08 after 48 hrs by microdilution broth method; conditions: J 14365/08, 48 h; outline: as §3
Staphylococcus aureus [18] = test: Antibacterial activity against methicillin-resistant Staphylococcus aureus H 5996/08 after 24 hrs by microdilution broth method; conditions: H 5996/08, 24 h
Aspergillus fumigatus [19] = test: Antifungal activity against Aspergillus fumigatus 231 after 24 hrs by microdilution broth method; conditions: Aspergillus fumigatus, 231, 24 h; outline: as §1
Candida albicans [20] = test: Antifungal activity against Candida albicans ATCC 44859 after 24 hrs by microdilution broth method; conditions: ATCC 44859, 24 h; outline: as §1
[21] = tested on: Staphylococcus epidermidis; test: Antibacterial activity against Staphylococcus epidermidis H 6966/08 after 24 hrs by microdilution broth method; conditions: H 6966/08, 24 h; outline: as §3
Candida tropicalis [22] = test: Antifungal activity against Candida tropicalis 156 after 48 hrs by microdilution broth method; conditions: Candida tropicalis, 156, 48 h; outline: as §1
Mycobacterium kansasii [23] = test: Antimycobacterial activity against Mycobacterium kansasii 6509/96 after 14 days; conditions: 6509/96, 336 h; outline: as §2
Escherichia coli [24] = test: Antibacterial activity against Escherichia coli CCM4517 after 48 hrs by microdilution broth method; conditions: CCM4517, 48 h; outline: as §3
Klebsiella pneumoniae [25] = test: Antibacterial activity against ESBL-positive Klebsiella pneumoniae J 14368/08 after 48 hrs by microdilution broth method; conditions: J 14368/08, 48 h; outline: as §3
Mycobacterium kansasii [26] = test: Antimycobacterial activity against Mycobacterium kansasii 235/80 after 7 days; conditions: 235/80, 168 h; outline: as §2
[27] = tested on: Staphylococcus epidermidis; test: Antibacterial activity against Staphylococcus epidermidis H 6966/08 after 48 hrs by microdilution broth method; conditions: H 6966/08, 48 h; outline: as §3
Candida tropicalis [28] = test: Antifungal activity against Candida tropicalis 156 after 24 hrs by microdilution broth method; conditions: Candida tropicalis, 156, 24 h; outline: as §1
Pseudomonas aeruginosa [29] = test: Antibacterial activity against Pseudomonas aeruginosa CCM 1961 after 24 hrs by microdilution broth method; conditions: CCM 1961, 24 h; outline: as §3
Aspergillus fumigatus [30] = test: Antifungal activity against Aspergillus fumigatus 231 after 48 hrs by microdilution broth method; conditions: Aspergillus fumigatus, 231, 48 h; outline: as §1
Mycobacterium avium [31] = test: Antimycobacterial activity against Mycobacterium avium 330/80 after 21 days; conditions: 330/80, 504 h
Pichia kudriavzevii [32] = test: Antifungal activity against Candida krusei E28 after 48 hrs by microdilution broth method; conditions: E28, 48 h; outline: as §1
Pichia kudriavzevii [33] = test: Antifungal activity against Candida krusei E28 after 24 hrs by microdilution broth method; conditions: E28, 24 h; outline: as §1
Staphylococcus aureus [34] = test: Antibacterial activity against methicillin-resistant Staphylococcus aureus H 5996/08 after 48 hrs by microdilution broth method; conditions: H 5996/08, 48 h
Candida albicans [35] = test: Antifungal activity against Candida albicans ATCC 44859 after 48 hrs by microdilution broth method; conditions: ATCC 44859, 48 h; outline: as §1
Lichtheimia corymbifera [36] = test: Antifungal activity against Absidia corymbifera 272 after 48 hrs by microdilution broth method; conditions: Lichtheimia corymbifera, 272, 48 h; outline: as §1
Staphylococcus aureus [37] = test: Antibacterial activity against Staphylococcus aureus CCM 4516/08 after 24 hrs by microdilution broth method; conditions: CCM 4516/08, 24 h
Escherichia coli [38] = test: Antibacterial activity against Escherichia coli CCM4517 after 24 hrs by microdilution broth method; conditions: CCM4517, 24 h; outline: as §3
Trichosporon asahii [39] = test: Antifungal activity against Trichosporon asahii 1188 after 48 hrs by microdilution broth method; conditions: Trichosporon asahii, 1188, 48 h; outline: as §1
Klebsiella pneumoniae [40] = test: Antibacterial activity against ESBL-positive Klebsiella pneumoniae J 14368/08 after 24 hrs by microdilution broth method; conditions: J 14368/08, 24 h; outline: as §3
Nakaseomyces glabratus [41] = test: Antifungal activity against Candida glabrata 20/I after 48 hrs by microdilution broth method; outline: as §1
Mycobacterium avium [42] = test: Antimycobacterial activity against Mycobacterium avium 330/80 after 14 days; conditions: 330/80, 336 h

SMILES: O=C(Nc1cccc(Cl)c1)c1ccc([N+](=O)[O-])cc1O
- MIC (Nakaseomyces glabratus [1]): > 500 µM
- MIC (Mycobacterium kansasii [2]): 16 µM (≈ 4.68 µg/mL)
- MIC (Enterococcus sp. [3]): 500 µM (≈ 146 µg/mL)
- MIC (Staphylococcus aureus [4]): 15.6 µM (≈ 4.57 µg/mL)
- MIC (Pseudomonas aeruginosa [5]): > 500 µM
- MIC [6]: 62.5 µM (≈ 18.3 µg/mL)
- MIC (Mycobacterium kansasii [7]): 16 µM (≈ 4.68 µg/mL)
- MIC [8]: 8 µM (≈ 2.34 µg/mL)
- MIC (Trichosporon asahii [9]): 62.5 µM (≈ 18.3 µg/mL)
- MIC [10]: 62.5 µM (≈ 18.3 µg/mL)
- MIC (Klebsiella pneumoniae [11]): > 500 µM
- MIC [12]: 16 µM (≈ 4.68 µg/mL)
- MIC (Mycobacterium kansasii [13]): 16 µM (≈ 4.68 µg/mL)
- MIC (Lichtheimia corymbifera [14]): 62.5 µM (≈ 18.3 µg/mL)
- MIC (Mycobacterium kansasii [15]): 16 µM (≈ 4.68 µg/mL)
- MIC (Klebsiella pneumoniae [16]): > 500 µM
- MIC (Enterococcus sp. [17]): > 500 µM
- MIC (Staphylococcus aureus [18]): 7.81 µM (≈ 2.29 µg/mL)
- MIC (Aspergillus fumigatus [19]): 62.5 µM (≈ 18.3 µg/mL)
- MIC (Candida albicans [20]): > 500 µM
- MIC [21]: 7.81 µM (≈ 2.29 µg/mL)
- MIC (Candida tropicalis [22]): > 500 µM
- MIC (Mycobacterium kansasii [23]): 16 µM (≈ 4.68 µg/mL)
- MIC (Escherichia coli [24]): > 500 µM
- MIC (Klebsiella pneumoniae [25]): > 500 µM
- MIC (Mycobacterium kansasii [26]): 8 µM (≈ 2.34 µg/mL)
- MIC [27]: 15.6 µM (≈ 4.57 µg/mL)
- MIC (Candida tropicalis [28]): > 500 µM
- MIC (Pseudomonas aeruginosa [29]): > 500 µM
- MIC (Aspergillus fumigatus [30]): 125 µM (≈ 36.6 µg/mL)
- MIC (Mycobacterium avium [31]): 62.5 µM (≈ 18.3 µg/mL)
- MIC (Pichia kudriavzevii [32]): 125 µM (≈ 36.6 µg/mL)
- MIC (Pichia kudriavzevii [33]): 62.5 µM (≈ 18.3 µg/mL)
- MIC (Staphylococcus aureus [34]): 15.6 µM (≈ 4.57 µg/mL)
- MIC (Candida albicans [35]): > 500 µM
- MIC (Lichtheimia corymbifera [36]): 250 µM (≈ 73.2 µg/mL)
- MIC (Staphylococcus aureus [37]): 7.81 µM (≈ 2.29 µg/mL)
- MIC (Escherichia coli [38]): > 500 µM
- MIC (Trichosporon asahii [39]): 125 µM (≈ 36.6 µg/mL)
- MIC (Klebsiella pneumoniae [40]): > 500 µM
- MIC (Nakaseomyces glabratus [41]): > 500 µM
- MIC (Mycobacterium avium [42]): 32 µM (≈ 9.37 µg/mL)
